Measured values from ChEMBL document CHEMBL2040826, “Design, synthesis and antiviral activity of novel pyridazines” (Eur J Med Chem, 2012).

How the values were obtained:
[1] = Cytotoxicity against human TZM-bl cells at 10 uM after 48 hrs by MTT assay; format: cell-based
[2] = tested on: Human immunodeficiency virus; experiment: Antiviral activity against HIV infected in human TZM-bl cells at 10 uM after 48 hrs by measuring luciferase activity by luminometer analysis; format: functional; conditions: Human immunodeficiency virus 1, TZM-bl
Procedure, shortened: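 TZM-bl cells seeded at 10⁴ cells/well; samples (from DMSO stocks) added next day, then pseudotyped HIV; final DMSO 2%. Incubated 48 h at 37 °C in humidified CO₂. Steady-glow luciferase substrate added, lysis 20 min in dark, luminescence read. AZT and MK-0518 as positive controls; expressed as percent inhibition.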

Tobacco mosaic virus [3] = experiment: In vitro antiviral activity against TMV at 500 ug/ml; format: functional
Tobacco mosaic virus [4] = experiment: In vivo antiviral activity against TMV assessed as inactivation effect at 500 ug/ml; format: functional
Tobacco mosaic virus [5] = experiment: In vivo antiviral activity against TMV assessed as curative effect at 500 ug/ml; format: functional
Tobacco mosaic virus [6] = experiment: In vivo antiviral activity against TMV assessed as protection effect at 500 ug/ml; format: functional

SMILES | Activity [1] | inhibition at 10 µM [2] [%] | inhibition at 500 µg/mL (Tobacco mosaic virus [3]) [%] | Activity (Tobacco mosaic virus [4]) [%] | Activity (Tobacco mosaic virus [5]) [%] | Activity (Tobacco mosaic virus [6]) [%]
COC(=O)c1c(C(F)(F)F)nn(Cc2ccccn2)c(=O)c1O | Non-toxic | 5.41 | 21.3 | 18.3 | 9.3 | 16.7
O=C(NCc1ccc(F)cc1)c1c(C(F)(F)F)nn(Cc2ccc(F)cc2)c(=O)c1O | Non-toxic | 29.3 | 30 | 21.4 | 21.7 | 28.3
COC(=O)c1c(C(F)(F)F)nn(-c2ccc(F)cc2)c(=O)c1O | Non-toxic | 1.3 | – | – | – | –
Cc1nnc(C(=O)NC(C)(C)c2nc(C(=O)NCc3ccc(F)cc3)c(O)c(=O)n2C)o1 [RALTEGRAVIR POTASSIUM] | – | 95.1 | – | – | – | –
CC(C)(C)n1nc(C(F)(F)F)cc(NCc2ccc(F)cc2)c1=O | Non-toxic | 41.9 | 26.2 | 15.3 | 20.2 | 30.2
COC(=O)c1c(C(F)(F)F)nn(C(C)(C)C)c(=O)c1OC | Non-toxic | -6.5 | 0 | 0 | 6.3 | 5.7
O=C(NCc1ccc(F)cc1)c1c(C(F)(F)F)nn(Cc2ccccn2)c(=O)c1O | Non-toxic | 2.99 | 10 | 5.2 | 7.6 | 18.6
O=c1c(O)cc(C(F)(F)F)nn1-c1ccccc1 | Non-toxic | 6.33 | 0 | 0 | 14.8 | 7.6
COC(=O)c1c(C(F)(F)F)nn(Cc2cccnc2)c(=O)c1OC | Non-toxic | 19.5 | – | – | – | –
COC(=O)c1c(C(F)(F)F)nn(C)c(=O)c1OC | Non-toxic | -4 | 25 | 27.3 | 26.5 | 20.5
COC(=O)c1c(C(F)(F)F)nn(CC2CCCO2)c(=O)c1OC (centres undefined) | Non-toxic | 9.3 | 13.6 | 19.7 | 0 | 10.3
NC(=O)c1ncn([C@@H]2O[C@H](CO)[C@@H](O)[C@H]2O)n1 [RIBAVIRIN] | – | – | 38.5 | 34.2 | 32.7 | 39.6
COC(=O)c1c(C(F)(F)F)nn(Cc2ccccn2)c(=O)c1OC | Non-toxic | 20.2 | 0 | 0 | 0 | 15.2
O=C(NCc1ccc(F)cc1)c1c(C(F)(F)F)nn(Cc2ccco2)c(=O)c1O | Non-toxic | 13 | – | – | – | –
O=C(NCc1ccc(F)cc1)c1c(C(F)(F)F)nn(Cc2cccnc2)c(=O)c1O | Non-toxic | 7.31 | 7.5 | 18.2 | 12.8 | 18.9
O=c1c(O)cc(C(F)(F)F)nn1-c1ccc(F)cc1 | Non-toxic | -11.6 | – | – | – | –

SMILES | Activity [1] | inhibition at 10 µM [2] [%] | inhibition at 500 µg/mL (Tobacco mosaic virus [3]) [%] | Activity (Tobacco mosaic virus [4]) [%] | Activity (Tobacco mosaic virus [5]) [%] | Activity (Tobacco mosaic virus [6]) [%]
COC(=O)c1c(C(F)(F)F)nn(-c2ccccc2)c(=O)c1OC | Non-toxic | 5.9 | 20 | 16.5 | 12.5 | 19.2
COC(=O)c1c(C(F)(F)F)nn(-c2ccc(F)cc2)c(=O)c1OC | Non-toxic | 7.34 | 22.5 | 7.5 | 18.6 | 11.7
COC(=O)c1c(C(F)(F)F)nn(-c2ccccc2)c(=O)c1O | Non-toxic | -0.75 | 15.5 | 18.9 | 10.7 | 11.4
O=C(NCc1ccc(F)cc1)c1c(C(F)(F)F)nn(C/C=C/c2ccccc2)c(=O)c1O | Non-toxic | -27.2 | 18.4 | 0 | 10.2 | 12.2
COC(=O)c1c(C(F)(F)F)nn(Cc2ccco2)c(=O)c1OC | Non-toxic | -3.39 | 8.5 | 0 | 7.2 | 0
Cc1cn([C@H]2C[C@H](N=[N+]=[N-])[C@@H](CO)O2)c(=O)[nH]c1=O [ZIDOVUDINE] | – | 100 | – | – | – | –
COC(=O)c1c(C(F)(F)F)nn(Cc2ccc(F)cc2)c(=O)c1OC | Non-toxic | 13.9 | 27.5 | 11.2 | 10.3 | 20.2
O=C(NCc1ccc(F)cc1)c1c(C(F)(F)F)nn(Cc2cccs2)c(=O)c1NCc1ccc(F)cc1 | Non-toxic | 12.7 | 30 | 19.5 | 23.6 | 24.7
O=C(NCc1ccc(F)cc1)c1c(C(F)(F)F)nn(-c2ccc(F)cc2)c(=O)c1NCc1ccc(F)cc1 | Non-toxic | 19.5 | 28.5 | 30.2 | 34 | 31.3
Cn1nc(C(F)(F)F)c(C(=O)NCc2ccc(F)cc2)c(O)c1=O | Non-toxic | -3.5 | 19.6 | 25.4 | 28.4 | 32.8
O=C(NCc1ccc(F)cc1)c1c(C(F)(F)F)nn(-c2ccc(F)cc2)c(=O)c1O | Non-toxic | 19.5 | 18.6 | 10.3 | 17.4 | 15.6
Cn1nc(C(F)(F)F)c(C(=O)NCc2ccc(F)cc2)c(NCc2ccc(F)cc2)c1=O | Non-toxic | 53.5 | 8.6 | 23.9 | 11.3 | 17.5
CC(C)(C)n1nc(C(F)(F)F)cc(O)c1=O | Non-toxic | -11.6 | 31.7 | 18.6 | 27.2 | 23.1
COC(=O)c1c(C(F)(F)F)nn(C/C=C/c2ccccc2)c(=O)c1OC | Non-toxic | -19.4 | 20.3 | 23.7 | 29.8 | 22.9
COC(=O)c1c(C(F)(F)F)nn(Cc2cccs2)c(=O)c1OC | Non-toxic | 37 | 12.4 | 15.1 | 19.5 | 10
O=C(NCc1ccc(F)cc1)c1c(C(F)(F)F)nn(Cc2cccs2)c(=O)c1O | Non-toxic | -7.5 | 0 | 0 | 14.2 | 0
